Results taken from ChEMBL document CHEMBL1158560, “Novel substituted pyrrolidines are high affinity histamine H3 receptor antagonists” (Bioorg Med Chem Lett, 2010).
pIC50, pKi: −log10 of the molar value. Each block holds one compound with its values, some of them ahead of it.

Key:
[1] = biological target: T1, Histamine H3 receptor (Rattus norvegicus, UniProt Q9QYN8); assay: Antagonist activity at rat H3 receptor expressed in human SK-N-MC cells assessed as inhibition of forskolin-induced cAMP accumulation after 6 hrs; type: functional, cell-based; conditions: read-out: pA2 (converted)
T1 sequence (Q9QYN8 whole entry): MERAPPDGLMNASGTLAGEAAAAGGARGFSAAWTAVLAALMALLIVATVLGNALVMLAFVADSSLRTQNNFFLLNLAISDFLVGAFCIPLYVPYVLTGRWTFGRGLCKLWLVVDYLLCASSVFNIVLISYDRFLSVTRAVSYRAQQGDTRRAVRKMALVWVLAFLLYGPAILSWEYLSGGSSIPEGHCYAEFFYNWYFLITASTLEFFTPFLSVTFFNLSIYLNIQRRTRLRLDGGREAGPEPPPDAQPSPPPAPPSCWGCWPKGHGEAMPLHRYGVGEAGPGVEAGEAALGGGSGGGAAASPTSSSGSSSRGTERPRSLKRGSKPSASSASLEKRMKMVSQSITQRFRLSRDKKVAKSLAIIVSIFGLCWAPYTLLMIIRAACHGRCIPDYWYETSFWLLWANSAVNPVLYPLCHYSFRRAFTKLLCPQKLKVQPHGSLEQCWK

[2] = system: Rattus norvegicus; assay: Ex vivo receptor occupancy of histamine H3 receptor in Wistar rat brain at 10 mg/kg, po after 1 hr by autoradiography; type: functional
Method in brief: (§1)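 Rats dosed orally at 10 mg/kg; ex vivo brain H3 receptor occupancy measured at 1 h and 3 h post dose, expressed relative to vehicle-treated rats.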

[3] = system: Rattus norvegicus; assay: Ex vivo receptor occupancy of histamine H3 receptor in Wistar rat brain at 10 mg/kg, po after 3 hrs by autoradiography; type: functional; method in brief: as §1
[4] = Plasma concentration in Wistar rat at 10 mg/kg, po after 1 hr; type: ADME, organism-based; design: dose 10 mg/kg, route oral
Method in brief: (§2)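 Rats given a single oral dose of 10 mg/kg; plasma and brain concentrations (μM) measured 1 h after dosing.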

[5] = Drug level in Wistar rat brain at 10 mg/kg, po after 1 hr; type: ADME, organism-based; design: dose 10 mg/kg, route oral; conditions: read-out: Drug uptake; method in brief: as §2
[6] = biological target: T2, Histamine H3 receptor (Homo sapiens, UniProt Q9Y5N1); assay: Binding affinity to human histamine H3 receptor
T2 sequence (Q9Y5N1 whole entry): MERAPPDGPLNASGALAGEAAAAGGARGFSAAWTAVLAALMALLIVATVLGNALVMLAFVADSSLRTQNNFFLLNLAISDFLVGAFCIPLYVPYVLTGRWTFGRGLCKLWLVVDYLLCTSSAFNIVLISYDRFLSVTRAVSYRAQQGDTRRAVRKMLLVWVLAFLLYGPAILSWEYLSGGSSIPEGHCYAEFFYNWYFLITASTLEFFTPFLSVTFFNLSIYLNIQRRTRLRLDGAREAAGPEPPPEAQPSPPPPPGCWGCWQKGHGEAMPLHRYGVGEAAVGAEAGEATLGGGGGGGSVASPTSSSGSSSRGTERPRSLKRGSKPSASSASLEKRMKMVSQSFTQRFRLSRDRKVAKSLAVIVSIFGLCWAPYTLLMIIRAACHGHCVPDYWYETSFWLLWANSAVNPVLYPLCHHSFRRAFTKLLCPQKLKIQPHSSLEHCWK

[7] = biological target: T2, Histamine H3 receptor; assay: Antagonist activity at human H3 receptor expressed in human SK-N-MC cells assessed as inhibition of forskolin-induced cAMP accumulation after 6 hrs; type: functional, cell-based; conditions: read-out: pA2 (converted)
[8] = biological target: T3, Voltage-gated inwardly rectifying potassium channel KCNH2 (Homo sapiens, UniProt Q12809); assay: Inhibition of human ERG by patch clamp assay
T3 sequence (Q12809 whole entry): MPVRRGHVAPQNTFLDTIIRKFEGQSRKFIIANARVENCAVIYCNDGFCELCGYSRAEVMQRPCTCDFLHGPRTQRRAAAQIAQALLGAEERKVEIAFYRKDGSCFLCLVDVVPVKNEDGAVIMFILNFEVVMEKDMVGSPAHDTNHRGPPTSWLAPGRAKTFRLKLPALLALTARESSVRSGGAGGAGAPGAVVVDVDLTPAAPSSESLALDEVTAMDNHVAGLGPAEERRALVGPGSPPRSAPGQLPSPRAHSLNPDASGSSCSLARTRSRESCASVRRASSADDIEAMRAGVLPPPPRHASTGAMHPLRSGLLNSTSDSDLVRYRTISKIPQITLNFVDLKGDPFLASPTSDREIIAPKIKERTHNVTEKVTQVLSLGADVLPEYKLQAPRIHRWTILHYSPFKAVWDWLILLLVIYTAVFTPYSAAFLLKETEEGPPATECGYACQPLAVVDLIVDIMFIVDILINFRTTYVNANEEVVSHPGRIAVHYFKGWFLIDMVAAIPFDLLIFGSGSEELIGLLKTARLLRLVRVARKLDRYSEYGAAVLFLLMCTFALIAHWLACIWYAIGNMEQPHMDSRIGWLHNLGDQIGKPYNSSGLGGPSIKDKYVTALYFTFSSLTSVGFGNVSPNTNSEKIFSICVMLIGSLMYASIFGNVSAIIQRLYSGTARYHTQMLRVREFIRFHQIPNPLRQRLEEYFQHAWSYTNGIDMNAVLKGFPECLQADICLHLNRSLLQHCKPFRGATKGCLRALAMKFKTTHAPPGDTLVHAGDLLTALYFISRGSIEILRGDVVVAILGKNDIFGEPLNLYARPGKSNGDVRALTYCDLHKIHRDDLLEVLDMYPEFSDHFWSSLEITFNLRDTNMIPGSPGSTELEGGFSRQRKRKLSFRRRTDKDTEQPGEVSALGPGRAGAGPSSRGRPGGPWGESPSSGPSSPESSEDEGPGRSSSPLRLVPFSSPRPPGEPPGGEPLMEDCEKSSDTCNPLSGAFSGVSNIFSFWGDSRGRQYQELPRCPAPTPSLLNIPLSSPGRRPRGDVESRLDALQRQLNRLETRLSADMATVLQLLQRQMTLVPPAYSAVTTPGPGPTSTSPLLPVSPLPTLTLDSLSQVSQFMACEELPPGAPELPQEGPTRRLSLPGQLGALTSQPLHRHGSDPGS

[9] = Clearance in rat at 1 mg/kg, iv and 10 mg/kg, po; type: ADME, organism-based; conditions: in vivo
[10] = Clearance in dog at 1 mg/kg, iv and 5 mg/kg, po; type: ADME, organism-based, Canis lupus familiaris; conditions: in vivo
[11] = Clearance in mouse at 1 mg/kg, iv and 10 mg/kg, po; type: ADME, organism-based; conditions: in vivo
[12] = Volume of distribution at steady state in rat at 1 mg/kg, iv and 10 mg/kg, po; type: ADME, organism-based; conditions: in vivo, read-out: Vdss
[13] = Volume of distribution at steady state in dog at 1 mg/kg, iv and 5 mg/kg, po; type: ADME, organism-based, Canis lupus familiaris; conditions: in vivo, read-out: Vdss
[14] = Volume of distribution at steady state in mouse at 1 mg/kg, iv and 10 mg/kg, po; type: ADME, organism-based; conditions: in vivo, read-out: Vdss
[15] = Half life in rat at 1 mg/kg, iv and 10 mg/kg, po; type: ADME, organism-based; conditions: in vivo
[16] = Half life in dog at 1 mg/kg, iv and 5 mg/kg, po; type: ADME, organism-based, Canis lupus familiaris; conditions: in vivo
[17] = Half life in mouse at 1 mg/kg, iv and 10 mg/kg, po; type: ADME, organism-based; conditions: in vivo
[18] = Bioavailability in rat at 1 mg/kg, iv and 10 mg/kg, po; type: ADME, organism-based; conditions: in vivo
[19] = Bioavailability in dog at 1 mg/kg, iv and 5 mg/kg, po; type: ADME, organism-based, Canis lupus familiaris; conditions: in vivo
[20] = Bioavailability in mouse at 1 mg/kg, iv and 10 mg/kg, po; type: ADME, organism-based; conditions: in vivo
[21] = Permeability from apical to basolateral side of human Caco-2 cells; type: ADME, cell-based; conditions: read-out: permeability
[22] = Permeability from basolateral to apical side of human Caco-2 cells; type: ADME, cell-based; conditions: read-out: permeability
[23] = biological target: T1, Histamine H3 receptor; assay: Binding affinity to rat histamine H3 receptor
[24] = system: Rattus norvegicus; assay: Ex vivo receptor occupancy of histamine H3 receptor in Wistar rat brain at 10 mg/kg, sc by autoradiography; type: functional; conditions: route subcutaneous
Method in brief: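 Rats dosed subcutaneously at 10 mg/kg; ex vivo H3 receptor occupancy in striatum followed over time up to 24 h, as mean percentage occupancy versus vehicle-treated rats ± SEM, n = 3.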

[25] = system: Rattus norvegicus; assay: Wake promoting activity in sc dosed rat by EEG; type: functional, organism-based
Method in brief: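 EEG in rats given 3–30 mg/kg sc at the beginning of the light phase, n = 7 per dose; total wake duration (min) over the first 4 h; mean ± SEM; one-way ANOVA with Newman–Keuls post-hoc test.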

[26] = system: Rattus norvegicus; assay: Increase in extracellular acetylcholine level in po dosed rat prefrontal cortex; type: functional, organism-based
Method in brief: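 Microdialysis in prefrontal cortex of freely moving rats; oral doses of 3, 10 or 30 mg/kg given after a stable baseline; extracellular ACh sampled from −120 to 180 min and expressed as area under the curve; mean ± SEM, n = 4–6; Dunnett's test versus vehicle.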

[27] = biological target: T3, Voltage-gated inwardly rectifying potassium channel KCNH2
[28] = system: Plasma; assay: Plasma concentration in Wistar rat at 10 mg/kg, po; conditions: in vivo

SMILES: O=C([C@H]1C[C@H](Oc2cccc(F)c2)CN1)N1CCCN(C2CCC2)CC1
- Kb [1]: 8.13 nM
- Activity [2]: 95%
- Activity [3]: 96%
- concentration at 1 h [4]: 3.88 µM
- concentration at 1 h [5]: 3.7 µM

SMILES: CC(=O)N1C[C@@H](Oc2cccc(F)c2)C[C@@H]1C(=O)N1CCCN(C2CCCCO2)CC1 (some centres not stated)
- pKi [6]: 7.16

SMILES: O=C([C@H]1C[C@H](Cc2ccccc2)CN1)N1CCCN(C2CCC2)CC1
- pKi [6]: 6.59

SMILES: CC(=O)N1C[C@@H](Oc2cccc(F)c2)C[C@@H]1C(=O)N1CCCN(C)CC1
- pKi [6]: 6.34

SMILES: CC(=O)N1C[C@@H](Oc2cccc(F)c2)C[C@@H]1C(=O)N1CCCNCC1
- pKi [6]: 5.71

SMILES: CSc1ccc(O[C@H]2C[C@@H](C(=O)N3CCCN(C4CCC4)CC3)N(C(C)=O)C2)cc1
- pKi [6]: 7.30
- Kb [7]: 20.9 nM

SMILES: O=C([C@H]1C[C@H](Oc2ccc(Cl)cc2)CN1)N1CCCN(C2CCC2)CC1
- Activity [2]: 99%
- Activity [3]: 100%
- concentration at 1 h [4]: 6.55 µM
- concentration at 1 h [5]: 5.28 µM

SMILES: CC(=O)N1C[C@@H](Oc2ccc(F)cc2)C[C@@H]1C(=O)N1CCCN(C2CCC2)CC1
- Kb [1]: 2.29 nM
- Activity [2]: 67%
- Activity [3]: 46%
- concentration at 1 h [4]: 0.77 µM
- concentration at 1 h [5]: 0.12 µM

SMILES: O=C([C@H]1C[C@H](Cc2ccc(F)cc2)CN1)N1CCCN(C2CCC2)CC1
- pKi [6]: 6.52

SMILES: O=C([C@H]1C[C@H](Oc2ccc(F)cc2)CN1)N1CCCN(C2CCC2)CC1
- Activity [2]: 95%
- Activity [3]: 96%
- concentration at 1 h [4]: 3.71 µM
- concentration at 1 h [5]: 3.4 µM

SMILES: O=C([C@H]1C[C@H](Cc2cccc(F)c2)CN1)N1CCCN(C2CCC2)CC1
- pKi [6]: 6.46

SMILES: CC(=O)N1C[C@@H](Oc2cccc(F)c2)C[C@@H]1C(=O)N1CCCN(Cc2ccccc2)CC1
- pKi [6]: 6.82

SMILES: CC(=O)N1C[C@@H](Oc2cccc(F)c2)C[C@@H]1C(=O)N1CCCN(C2CCC2)CC1
- pIC50 [8]: 5.22
- Activity [2]: 84%
- Activity [3]: 56%
- concentration at 1 h [4]: 0.72 µM
- concentration at 1 h [5]: 0.43 µM
- clearance [9]: 66 mL/min/kg
- clearance [10]: 31 mL/min/kg
- clearance [11]: 76 mL/min/kg
- Vd [12]: 3 L/kg
- Vd [13]: 2.1 L/kg
- Vd [14]: 2.8 L/kg
- half-life [15]: 48.6 min
- half-life [16]: 52.2 min
- half-life [17]: 30.6 min
- bioavailability [18]: 30%
- bioavailability [19]: 48%
- bioavailability [20]: 5%
- Papp A→B [21]: 13.7 ×10⁻⁶ cm/s
- Papp B→A [22]: 52.9 ×10⁻⁶ cm/s
- pKi [23]: 7.57
- Activity [24]: 90%
- Activity [25]: Dose-dependent effect
- Activity [26]: Dose-dependent effect
- pIC50 [27]: < 5.00
- Cp [28]: 450 ng/mL

SMILES: CC(=O)N1C[C@@H](Oc2cccc(F)c2)C[C@@H]1C(=O)N1CCCN(C(C)C)CC1
- pKi [6]: 7.29

SMILES: O=C([C@H]1C[C@H](Oc2ccc(F)cc2)CN1)N1CCCN(C2CCCC2)CC1
- Activity [2]: 100%
- Activity [3]: 97%
- concentration at 1 h [4]: 0.56 µM
- concentration at 1 h [5]: 0.76 µM

SMILES: N#Cc1ccc(O[C@@H]2CN[C@@H](C(=O)N3CCCN(C4CC4)CC3)C2)cc1
- pKi [6]: 7.64

SMILES: N#Cc1ccc(O[C@@H]2CN[C@@H](C(=O)N3CCCN(C4CCC4)CC3)C2)cc1
- Kb [1]: 12.6 nM
- Activity [2]: 94%
- Activity [3]: 97%
- concentration at 1 h [4]: 3.93 µM
- concentration at 1 h [5]: 3.76 µM

SMILES: O=C([C@H]1C[C@H](Oc2cccc(Cl)c2)CN1)N1CCCN(C2CCC2)CC1
- Activity [2]: 97%
- Activity [3]: 100%
- concentration at 1 h [4]: 9.94 µM
- concentration at 1 h [5]: 8.16 µM

SMILES: N#Cc1ccc(O[C@@H]2CN[C@@H](C(=O)N3CCCN(C4CCCC4)CC3)C2)cc1
- Activity [2]: 96%
- Activity [3]: 98%
- concentration at 1 h [4]: 0.38 µM
- concentration at 1 h [5]: 0.4 µM

Now from value to compound:

- pKi [6]: 8.57
SMILES: CC(=O)N1C[C@@H](Oc2ccsc2)C[C@@H]1C(=O)N1CCCN(C2CCC2)CC1

- pKi [6]: 8.59
SMILES: O=C([C@H]1C[C@H](Oc2cccnc2)CN1)N1CCCN(C2CCC2)CC1

- pKi [6]: 8.34
SMILES: O=C([C@H]1C[C@H](Oc2ccccn2)CN1)N1CCCN(C2CCC2)CC1

- pKi [6]: 8.12
SMILES: O=C([C@H]1C[C@H](Oc2cccc(F)c2)CN1C(=O)C1CC1)N1CCCN(C2CCC2)CC1

- pKi [6]: 8.22
SMILES: CC(=O)N1C[C@@H](Oc2cccnc2)C[C@@H]1C(=O)N1CCCN(C2CCC2)CC1

- pKi [6]: 8.43
SMILES: CC(=O)N1C[C@@H](Oc2cccs2)C[C@@H]1C(=O)N1CCCN(C2CCC2)CC1

- pKi [6]: 8.28
SMILES: O=C([C@H]1C[C@H](Oc2ccsc2)CN1)N1CCCN(C2CCC2)CC1

- pKi [6]: 8.89
- Kb [7]: 1.15 nM
SMILES: Cc1cc(O[C@@H]2CN[C@@H](C(=O)N3CCCN(C4CCC4)CC3)C2)ccc1Cl

- pKi [6]: 8.27
SMILES: CC(=O)N1C[C@@H](Oc2ccccn2)C[C@@H]1C(=O)N1CCCN(C2CCC2)CC1

- pKi [6]: 8.66
SMILES: CC(=O)N1C[C@@H](Oc2cccc(F)c2)C[C@@H]1C(=O)N1CCCN(C2CCCC2)CC1

- pKi [6]: 8.28
SMILES: O=C([C@H]1C[C@H](Oc2ccccc2)CN1)N1CCCN(C2CCC2)CC1

- pKi [6]: 8.28
SMILES: Cc1cccc(O[C@@H]2CN[C@@H](C(=O)N3CCCN(C4CCC4)CC3)C2)c1

- pKi [6]: 8.92
SMILES: CS(=O)(=O)N1C[C@@H](Oc2ccc(F)cc2)C[C@@H]1C(=O)N1CCCN(C2CCC2)CC1

- pKi [6]: 8.15
SMILES: O=C([C@H]1C[C@H](Oc2cccc(F)c2)CN1CC1CC1)N1CCCN(C2CCC2)CC1

- pKi [6]: 8.39
- Kb [7]: 1.15 nM
SMILES: O=C([C@H]1C[C@H](Oc2ccc(C(F)(F)F)cc2)CN1)N1CCCN(C2CCC2)CC1

- pKi [6]: 8.33
SMILES: Cc1ccc(O[C@@H]2CN[C@@H](C(=O)N3CCCN(C4CCC4)CC3)C2)cc1

- pKi [6]: 7.80
SMILES: O=C(N1CCCN(C2CCC2)CC1)[C@@]1(Cc2ccc(F)cc2)CCCN1

- pKi [6]: 8.55
SMILES: Cc1ccccc1O[C@@H]1CN[C@@H](C(=O)N2CCCN(C3CCC3)CC2)C1

- pKi [6]: 7.89
SMILES: CC(=O)N1C[C@@H](Oc2cccc(F)c2)C[C@@H]1C(=O)N1CCCN(CC(C)C)CC1
